Results on 15 compounds are retold here after ChEMBL document CHEMBL2040754, “Regioselective reaction: synthesis, characterization and pharmacological activity of some new Mannich and Schiff bases containing sydnone” (2012).

Holding throughout (type): functional
Assay [1] concerns Rattus norvegicus. Kind of assay: Analgesic activity in Wistar albino rat assessed as thermal-stimulus induced tail flick latency time at 20 mg/kg measured after 90 mins (reference value: 3.25 +/- 0.005 secs).
Assay [2] has as its system Rattus norvegicus. Kind of assay: Analgesic activity in Wistar albino rat assessed as thermal-stimulus induced tail flick latency time at 20 mg/kg measured after 30 mins (reference value: 3.23 +/- 0.005 secs).
Assay [3] deals with Rattus norvegicus. Kind of assay: Analgesic activity in Wistar albino rat assessed as thermal-stimulus induced tail flick latency time at 20 mg/kg measured after 60 mins (reference value: 3.34 +/- 0.005 secs). For orientation: Thermal pain tests record how soon the animal reacts.
Assay [4] concerns Rattus norvegicus. Kind of assay: Antiinflammatory activity in Wistar albino rat assessed as reduction of carrageenan-induced paw edema at 20 mg/kg, po measured after 30 mins by plethysmometer. Further details: scale not given: the % may be the effect or the level left. The method, boiled down:
(§1)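 Rats 150e200 g dosed orally with test suspension 20 mg/kg, control given 1 mL of 1% carboxymethyl cellulose suspension. After 30 min, 0.1 mL of 1% carrageenan in normal saline injected subcutaneously into the sub-plantar region of the right hind paw. Paw volume read by plethysmometer at 0 h, 30, 60 and 120 min. Data as mean, one-way ANOVA then Dunnett's t-test.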

Assay [5] has as its system Rattus norvegicus. Kind of assay: Antiinflammatory activity in Wistar albino rat assessed as reduction of carrageenan-induced paw edema at 20 mg/kg, po measured after 2 hrs by plethysmometer. Further details: scale not given: the % may be the effect or the level left. The procedure, abridged: as §1
In general terms: Carrageenan injected into the paw causes an acute inflammation.

In assay [6] the test system is Rattus norvegicus. In words: Antiinflammatory activity in Wistar albino rat assessed as reduction of carrageenan-induced paw edema at 20 mg/kg, po measured after 1 hr by plethysmometer. Set-up: scale not given: the % may be the effect or the level left. The method, boiled down: as §1

Consider `CC(C)=CCN1CC[C@]2(C)c3cc(O)ccc3C[C@H]1[C@H]2C` [(+)-PENTAZOCINE], for which the Time in assay [1] was determined as 7.45 s; in assay [2] it was 6.25 s; in assay [3], 6.95 s.
Consider `COc1ccc(-[n+]2noc([O-])c2/C=N/n2c(C(C)c3ccc(CC(C)C)cc3)nn(CN3CCCCC3)c2=S)cc1` (centres undefined), for which the Activity in assay [4] worked out at 42.7%; in assay [5], 56.2%; in assay [6], 48.6%. The Time turned out to be 6.26 s in assay [1], 4.61 s in assay [2] and 5.55 s in assay [3].
With `COc1ccc(-[n+]2noc([O-])c2/C=N/n2c(C(C)c3ccc(CC(C)C)cc3)nn(CN3CCOCC3)c2=S)cc1` (centres undefined), the Activity in assay [4] worked out at 49%; in assay [5], 65.8%; in assay [6], 57%. Further, the Time in assay [1] is given as 6.82 s; in assay [2], 4.77 s; in assay [3], 5.92 s.
As for `Cc1ccc(-[n+]2noc([O-])c2/C=N/n2c(C(C)c3ccc(CC(C)C)cc3)nn(CN3CCOCC3)c2=S)cc1` (centres undefined), the Activity stood at 41.9% in assay [4], 66.6% in assay [5] and 53% in assay [6]. The Time in assay [1] is on record as 7.12 s; in assay [2], 5.15 s; in assay [3], 5.91 s.
With `CC(C)Cc1ccc(C(C)c2n[nH]c(=S)n2/N=C/c2c([O-])on[n+]2-c2ccccc2)cc1` (centres undefined), the Activity is reported as 32.9% in assay [4], 50.2% in assay [5] and 39.4% in assay [6]. In addition, the Time in assay [1] is 6.6 s; in assay [2] it was 5.76 s; in assay [3], 6.24 s.
On to `Cc1ccc(-[n+]2noc([O-])c2/C=N/n2c(C(C)c3ccc(CC(C)C)cc3)n[nH]c2=S)cc1` (centres undefined), for which the Activity is given as 39.2% in assay [4], 55.4% in assay [5] and 46.9% in assay [6]. The results for the Time in assay [1], in assay [2] and in assay [3] were 6.92 s, 4.99 s and 6.11 s, respectively.
As to `COc1ccc2c(c1)c(CC(=O)O)c(C)n2C(=O)c1ccc(Cl)cc1` [INDOMETHACIN], the Activity in assay [4] amounted to 58.1%; in assay [5], 70.1%; in assay [6], 65.8%.
On to `Cc1ccc(-[n+]2noc([O-])c2/C=N/n2c(C(C)c3ccc(CC(C)C)cc3)nn(CN3CCN(c4ccccc4)CC3)c2=S)cc1` (centres undefined), for which the Activity in assay [4] is 31.5%; in assay [5], 40.2%; in assay [6], 35.9%. For the same compound, the Time in assay [1] was determined as 5.35 s; in assay [2], 4.15 s; in assay [3], 4.41 s.
With `Cc1ccc(-[n+]2noc([O-])c2/C=N/n2c(C(C)c3ccc(CC(C)C)cc3)nn(CN3CCCCC3)c2=S)cc1` (centres undefined), the Activity in assay [4] came to 39.1%; in assay [5], 54.1%; in assay [6], 46.9%. Also, the values for the Time in assay [1], in assay [2] and in assay [3] were 5.1 s, 3.92 s and 4.31 s, respectively.
In the case of `CC(C)Cc1ccc(C(C)c2nn(CN3CCCCC3)c(=S)n2/N=C/c2c([O-])on[n+]2-c2ccccc2)cc1` (centres undefined), the Activity turned out to be 45% in assay [4], 67.9% in assay [5] and 56.1% in assay [6]. The values for the Time in assay [1], in assay [2] and in assay [3] were 6.8 s, 4.56 s and 5.73 s, respectively.
Turning to `Cc1ccc(-[n+]2noc([O-])c2/C=N/n2c(C(C)c3ccc(CC(C)C)cc3)nn(CN3CCN(C)CC3)c2=S)cc1` (centres undefined), the Activity in assay [4] came to 36.5%; in assay [5], 56.2%; in assay [6] it was 48.7%. For the same compound, the Time in assay [1] was found to be 6.21 s; in assay [2] it was 4.52 s; in assay [3] it was 5.25 s.
Take `CCN1CCN(Cn2nc(C(C)c3ccc(CC(C)C)cc3)n(/N=C/c3c([O-])on[n+]3-c3ccccc3)c2=S)CC1` (centres undefined): the results for the Activity in assay [4], in assay [5] and in assay [6] were 38.7%, 54.5% and 46.9%, respectively. The Time in assay [1] was 6.41 s; in assay [2], 4.4 s; in assay [3], 5.39 s.
As for `CC(C)Cc1ccc(C(C)c2nn(CN3CCOCC3)c(=S)n2/N=C/c2c([O-])on[n+]2-c2ccccc2)cc1` (centres undefined), the Activity turned out to be 43.7% in assay [4], 65.3% in assay [5] and 55.3% in assay [6]. Besides, the values for the Time in assay [1], in assay [2] and in assay [3] were 6.9 s, 4.92 s and 6.1 s, respectively.
Consider `COc1ccc(-[n+]2noc([O-])c2/C=N/n2c(C(C)c3ccc(CC(C)C)cc3)n[nH]c2=S)cc1` (centres undefined), for which the Activity is 48.6% in assay [4], 64% in assay [5] and 55.2% in assay [6]. The Time is 7.23 s in assay [1], 5.41 s in assay [2] and 6.3 s in assay [3].
Take `CC(C)Cc1ccc(C(C)c2nn(CN3CCN(c4ccccc4)CC3)c(=S)n2/N=C/c2c([O-])on[n+]2-c2ccccc2)cc1` (centres undefined): the results for the Activity in assay [4], in assay [5] and in assay [6] were 27.9%, 38.5% and 34.2%, respectively. The figures for the Time in assay [1], in assay [2] and in assay [3] were 6.05 s, 4.19 s and 5.03 s, respectively.
